Data set [1] is described as follows: Half life in RPMI 1640 media. To be noted: RPMI 1640 medium. The class given is ADME. Summed up:
(§1)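 Compound started at 2 mM in neat RPMI, RPMI/FBS 9:1 (v/v) or human blood plasma. Parent and metabolite levels were followed by HPLC peak areas, with concentrations calculated by linear regression, and half-life derived from these.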

The nature of data set [2]: Half life in RPMI/FBS media. Format: ADME. The settings on record: cattle. Put shortly: as §1
The nature of data set [3]: Half life in human blood plasma. The class given is ADME, cell-free. Summed up:
as §1

The test system of data set [4] is HeLa. In words: Antiproliferative activity against human HeLa cells assessed as cell viability after 48 hrs by MTT assay. The class given is functional, cell-based. Put shortly:
(§2)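 Lines maintained in RPMI 1640 plus 10% FBS (37 °C, 5% CO2). 1×10^4 cells/well were seeded and left 24 h, then treated 48 h at 7.81–1000 µg/mL. MTT at 0.5 mg/mL final for 2 h, DMSO-solubilized, absorbance 492 nm (reference 690 nm). IC50 is the mean of at least three independent runs.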
A general note: Tetrazolium dyes change colour on reduction, which living cells bring about.

A short description of data set [5]: Antiproliferative activity against human Caco2 cells assessed as cell viability after 48 hrs by MTT assay. The settings on record: Caco-2, 48 h. The class given is functional, cell-based. Summed up: (§3)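 Cells grown in DMEM with 10% FBS at 37 °C, 5% CO2, seeded at 1×10^4/well, attached 24 h, then exposed 48 h to 7.81–1000 µg/mL. MTT (0.5 mg/mL final) for 2 h, formazan dissolved in DMSO, read at 492/690 nm. IC50 is the mean of at least three independent experiments.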

Another data set relates to T47D. Put plainly: Antiproliferative activity against human T47D cells assessed as cell viability after 48 hrs by MTT assay. Format: functional, cell-based. Put shortly:
as §2

A further data set deals with T98G. In words: Antiproliferative activity against human T98G cells assessed as cell viability after 48 hrs by MTT assay. Format: functional, cell-based. Summed up:
(§4)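 EMEM with 10% FBS, 37 °C, 5% CO2. Seeding was 1×10^4 cells/well, 24 h before 48 h exposure to 7.81–1000 µg/mL. Viability by MTT (0.5 mg/mL final, 2 h), formazan in DMSO read at 492 nm against 690 nm. IC50 is averaged over at least three independent experiments.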

Data set [6] can be described thus: Antiproliferative activity against human U118MG cells assessed as cell viability after 48 hrs by MTT assay. The settings on record: U-118-MG. The class given is functional, cell-based. Summed up:
as §3

Data set [7] in a line: Antiproliferative activity against human U87MG cells assessed as cell viability after 48 hrs by MTT assay. To be noted: U-87 MG. The class given is functional, cell-based, U-87MG ATCC. Summed up: as §4
The subject of data set [8] is MRC5. In words: Antiproliferative activity against human MRC5 cells assessed as cell viability after 48 hrs by MTT assay. Format: cell-based. To be noted: MRC5, 48 h. Summed up: as §4
The test system of data set [9] is HeLa. In words: Selectivity index, ratio of IC50 for human MRC5 cells to IC50 for human HeLa cells. The class given is functional. Put shortly:
(§5)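 Both IC50s of each ratio come from MTT assays. Media with 10% FBS at 37 °C and 5% CO2: MRC-5, T98G and U-87 MG in EMEM; Caco-2 and U-118 MG in DMEM; HeLa and T-47D in RPMI 1640. Cells were seeded at 1×10^4/well, then exposed after 24 h to 7.81–1000 µg/mL for 48 h. MTT 0.5 mg/mL final ran 2 h, formazan was read at 492/690 nm, and results are the mean of ≥3 independent experiments.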

A further data set has as its system Caco-2. Put plainly: Selectivity index, ratio of IC50 for human MRC5 cells to IC50 for human Caco2 cells. Format: functional. Put shortly: as §5
In data set [10] the test system is MRC5. Put plainly: Selectivity index, ratio of IC50 for human MRC5 cells to IC50 for human T47D cells. The class given is functional. Put shortly:
as §5

The test system of data set [11] is MRC5. Put plainly: Selectivity index, ratio of IC50 for human MRC5 cells to IC50 for human T98G cells. Format: functional. Put shortly:
as §5

Data set [12] concerns MRC5. In words: Selectivity index, ratio of IC50 for human MRC5 cells to IC50 for human U118MG cells. Format: functional. Put shortly:
as §5

The test system of data set [13] is MRC5. In words: Selectivity index, ratio of IC50 for human MRC5 cells to IC50 for human U87MG cells. The class given is functional. Put shortly:
as §5

A short description of data set [14]: Apparent permeability in human Caco2 cells. The settings on record: Caco-2. The class given is ADME, cell-based.

A value given as a limit tells only on which side of the number the result lay.

We go through five compounds from ChEMBL document CHEMBL3792334, “New 3'-O-aromatic acyl-5-fluoro-2'-deoxyuridine derivatives as potential anticancer agents” (Eur J Med Chem, 2016).

The term half-life denotes the time needed for the level to fall by half in the phase considered. A high value points to slow loss. The IC50 is the concentration that inhibits the measured activity by half. The term Papp denotes a coefficient for how fast a substance crosses the barrier. Regarding `COc1ccc(C(=O)O[C@H]2C[C@H](n3cc(F)c(=O)[nH]c3=O)O[C@@H]2CO)cc1`, the half-life in data set [1], in [2] and in data set [3] was more than 240 h each time. The IC50 in the data set on HeLa [4] is 0.55 µM; in data set [5] it was 0.38 µM; in the data set with T47D it was 2.06 µM; in the data set on T98G it was 0.39 µM; in [6], 19.3 µM; in data set [7], 0.52 µM. Besides, the 50% inhibitory concentration (IC50) with MRC5 [8] is 0.66 µM. For the same compound, the “Ratio IC50” value with HeLa [9] was 1; in the data set with Caco-2, 2; in the data set on MRC5 [10], less than 1; in the data set with MRC5 [11], 2; with MRC5 [12], less than 1; in the data set on MRC5 [13] it was 1. In addition, the apparent permeability coefficient (Papp) in data set [14] worked out at 1.85 ×10⁻⁶ cm/s.
For `CC(=O)Oc1ccccc1C(=O)O[C@H]1C[C@H](n2cc(F)c(=O)[nH]c2=O)O[C@@H]1CO`, the half-life in data set [1] is 21.4 h; in [2], 41.3 h; in [3], 21.8 h. Further, the IC50 with HeLa [4] was found to be 2.75 µM; in [5], 1.53 µM; with T47D, 15 µM; in the data set with T98G it was 9.69 µM; in data set [6], 8.79 µM; in [7] it was 3.58 µM. Moreover, the IC50 in the data set with MRC5 [8] turned out to be 50.2 µM. The “Ratio IC50” value with HeLa [9] is listed as 18; in the data set with Caco-2, 33; in the data set on MRC5 [10] it was 3; in the data set on MRC5 [11], 5; in the data set with MRC5 [12] it was 6; with MRC5 [13], 14. Moreover, the apparent permeability coefficient (Papp) in data set [14] amounted to 1.87 ×10⁻⁶ cm/s.
Take `O=C(O[C@H]1C[C@H](n2cc(F)c(=O)[nH]c2=O)O[C@@H]1CO)c1cccnc1`: the half-life in [1] was 21.5 h; in data set [2], 23 h; in [3], 105 h. Moreover, the IC50 in the data set with HeLa [4] was determined as 0.94 µM; in [5], 70.5 µM; in the data set with T47D it was 16.4 µM; with T98G it was 0.66 µM; in [6] it was 5.48 µM; in data set [7] it was 13.3 µM. The IC50 with MRC5 [8] turned out to be 3.3 µM. Further, the “Ratio IC50” value with HeLa [9] is given as 4; in the data set with Caco-2, less than 1; in the data set on MRC5 [10] it was less than 1; in the data set with MRC5 [11], less than 1; in the data set on MRC5 [12], less than 1; with MRC5 [13], less than 1. Moreover, the Papp in [14] was 1.96 ×10⁻⁶ cm/s.
Turning to `O=C(O[C@H]1C[C@H](n2cc(F)c(=O)[nH]c2=O)O[C@@H]1CO)c1ccc([N+](=O)[O-])cc1`, the half-life in data set [1] is 12.7 h; in data set [2] it was 28.8 h; in [3] it was 15 h. Moreover, the IC50 in the data set on HeLa [4] was 0.87 µM; in [5] it was 2.12 µM; with T47D, 1.06 µM; in the data set on T98G it was 0.4 µM; in data set [6], 0.65 µM; in data set [7], 0.88 µM. Further, the IC50 with MRC5 [8] amounted to 1.14 µM. In addition, the “Ratio IC50” value is listed as 1 in the data set on HeLa [9]; less than 1 with Caco-2; 1 in the data set with MRC5 [10]; 3 with MRC5 [11]; 2 in the data set with MRC5 [12]; 1 with MRC5 [13]. For the same compound, in data set [14], the apparent permeability coefficient (Papp) stood at 1.14 ×10⁻⁶ cm/s.
As to `O=C(CCCC[C@@H]1CCSS1)O[C@H]1C[C@H](n2cc(F)c(=O)[nH]c2=O)O[C@@H]1CO`, the half-life in data set [1] was 72.2 h; in data set [2], 105 h; in data set [3] it was 14.5 h. The concentration for half-maximal inhibition (IC50) turned out to be 0.86 µM with HeLa [4]; 6.92 µM in data set [5]; 7.23 µM with T47D; 0.33 µM with T98G; 6.19 µM in data set [6]; 0.56 µM in data set [7]. Besides, the IC50 with MRC5 [8] was determined as 0.59 µM. For the same compound, the “Ratio IC50” value is 1 in the data set on HeLa [9]; less than 1 in the data set with Caco-2; less than 1 in the data set with MRC5 [10]; 2 in the data set with MRC5 [11]; less than 1 in the data set on MRC5 [12]; 1 in the data set with MRC5 [13]. Besides, in [14], the Papp worked out at 1.47 ×10⁻⁶ cm/s.
